What was measured:
[1] = biological target: T1, Cathepsin L2 (Homo sapiens) (UniProt O60911); experiment: Inhibition of Cathepsin V at 1 umol/L for 2 mins by spectrofluorometry
T1 sequence (whole entry): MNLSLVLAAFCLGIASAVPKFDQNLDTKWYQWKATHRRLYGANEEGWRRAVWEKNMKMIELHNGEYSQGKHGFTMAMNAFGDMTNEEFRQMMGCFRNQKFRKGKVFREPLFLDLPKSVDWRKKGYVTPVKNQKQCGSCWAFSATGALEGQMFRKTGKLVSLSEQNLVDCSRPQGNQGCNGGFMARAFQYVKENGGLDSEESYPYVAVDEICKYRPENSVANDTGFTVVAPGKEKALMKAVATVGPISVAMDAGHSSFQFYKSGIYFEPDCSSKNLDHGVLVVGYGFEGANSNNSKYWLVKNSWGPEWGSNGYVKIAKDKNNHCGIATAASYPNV
Summary of the method: (§1)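 Enzyme pre-incubated with inhibitor (1 µmol L⁻¹) for 2 min at 37 °C in enzyme-specific buffer (cathepsin S: 50 mmol L⁻¹ sodium phosphate pH 6.5, 2.5 mmol L⁻¹ EDTA; cathepsin V: 50 mmol L⁻¹ sodium acetate pH 5.5, 2.5 mmol L⁻¹ EDTA). Then Cbz-Phe-Arg-AMC (1 µmol L⁻¹) added; fluorescence ex 380/em 460 nm. Residual activity as percentage of uninhibited control; triplicate.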

[2] = biological target: Cathepsin S (Homo sapiens) (UniProt P25774); experiment: Inhibition of Cathepsin S at 1 umol/L for 2 mins by spectrofluorometry; summary of the method: as §1
Sequence of Cathepsin S (Homo sapiens) (P25774 115-331 limits assumed): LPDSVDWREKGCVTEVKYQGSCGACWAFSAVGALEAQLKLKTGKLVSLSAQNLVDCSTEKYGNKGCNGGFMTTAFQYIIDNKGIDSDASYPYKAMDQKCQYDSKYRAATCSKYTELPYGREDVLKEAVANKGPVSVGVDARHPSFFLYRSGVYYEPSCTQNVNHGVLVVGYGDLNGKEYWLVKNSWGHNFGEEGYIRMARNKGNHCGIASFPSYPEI

[3] = biological target: T1, Cathepsin L2 (Homo sapiens); experiment: Inhibition of Cathepsin V assessed as second-order inactivation rate constant by spectrofluorometry
Summary of the method: (§2)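 Continuous assay: substrate Cbz-Phe-Arg-AMC kept 10-fold below KM, with varying inhibitor concentrations, in enzyme-specific buffer (cathepsin S: phosphate pH 6.5, 2.5 mmol L⁻¹ EDTA; cathepsin V: acetate pH 5.5, 2.5 mmol L⁻¹ EDTA). AMC fluorescence ex 380/em 460 nm. Progress curves fit to P = (vz/kobs)[1−exp(−kobs·t)] + d to obtain kobs.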

[4] = biological target: Cathepsin S (Homo sapiens) (UniProt P25774); experiment: Inhibition of Cathepsin S assessed as second-order inactivation rate constant by spectrofluorometry; parameters: unit not given here; summary of the method: as §2

Compound | inhibition [1] [%] | inhibition [2] [%] | Activity [3] [mol/L/s] | Activity [4]
CCCC[Te](Cl)(Cl)c1ccccc1[C@@H](C)OC | 90 | 85 | 2500 | 1800
CCCC[Te](Br)(Br)c1ccccc1[C@H](C)OC | 90 | > 90 | 7400 | 4900
CCCC[Se](Br)(Br)c1ccccc1[C@@H](C)OC | – | – | 1000 | 2200
CCCC[Se](Cl)(Cl)c1ccccc1[C@@H](C)OC | – | – | 900 | 1200
CCCC[Te](Br)(Br)c1ccccc1COC | 90 | 96 | 26400 | 4400
CCCC[Se](Br)(Br)c1ccccc1[C@H](C)OC | – | – | 2200 | 2900
CCCC[Te](Cl)(Cl)c1ccccc1COC | 90 | 85 | 11600 | 1300
CCCC[Se](Br)(Br)c1ccccc1COC | – | – | 3400 | 4000
CCCC[Te](Br)(Br)c1ccccc1[C@@H](C)OC | 90 | > 90 | 3900 | 2500
CCCC[Se](Cl)(Cl)c1ccccc1COC | – | – | 500 | 1500
CCCC[Te](Cl)(Cl)c1ccccc1[C@H](C)OC | 90 | 85 | 2400 | 1800
CCCC[Se](Cl)(Cl)c1ccccc1[C@H](C)OC | – | – | 1000 | 1500
